Data: ChEMBL document CHEMBL1124883, “Monophosphoric acid diesters of 7 beta-hydroxycholesterol and of pyrimidine nucleosides as potential antitumor agents: synthesis and preliminary evaluation of antitumor activity” (1990)

What was measured:
[1] = The percentage of increase in life span was determined; assay type: functional, Mus musculus
Procedure, shortened: (§1)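 Krebs II ascitic carcinoma, 1 × 10^6 cells in 0.25 mL 0.9% NaCl from donor mice with 8-10-day tumors, implanted ip into female Swiss/OF1 mice (20-25 g, six per group). Drugs were given in saline, water or aqueous suspension, 0.2 mL ip daily, starting 24 or 96 h post-implant. Saline controls.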

[2] = Evaluated for median survival time against Kreb II murine sarcoma cells in female Swiss/OF1 mice after ip administration of 80 umol/kg per day; assay type: functional, Mus musculus; procedure, shortened: as §1
[3] = Evaluated for median survival time against Kreb II murine sarcoma cells in female Swiss/OF1 mice after ip administration of 80 uM/kg per day; assay type: functional, Mus musculus; procedure, shortened: as §1
Mus musculus = species on record: Mus musculus; experiment: Complete recovery expressed as percent of animals surviving for more than 80 days was determined; assay type: functional; procedure, shortened: as §1
[4] = Evaluated for median survival time against Kreb II murine sarcoma cells in female Swiss/OF1 mice after ip administration of 84 uM/kg per day; assay type: functional, Mus musculus; procedure, shortened: as §1

Row | Structure (SMILES) | ILS [1] | Median survival time [2] | Median survival time [3] | CR (Mus musculus) | Median survival time [4]
1 | CC(C)CCCC(C)[C@H]1CCC2C3C(CC[C@@]21C)[C@@]1(C)CC[C@H](O)CC1=C[C@@H]3O (stereo in doubt; form 1) | 40% | 21 days |  |  | 
2 | O=c1[nH]c(=O)n([C@@H]2O[C@H](CO)[C@@H](O)[C@H]2O)cc1F [5-FLUOROURIDINE] | 93% |  | 29 days |  | 
3 | CC(C)CCCC(C)[C@H]1CCC2C3C(CC[C@@]21C)[C@@]1(C)CC[C@H](O)CC1=C[C@@H]3O (stereo in doubt; form 2) [listing 1 of 2 here] |  |  |  | 30% | 
4 | CC(C)CCCC(C)[C@H]1CCC2C3C(CC[C@@]21C)[C@@]1(C)CC[C@H](O)CC1=C[C@@H]3O (stereo in doubt; form 2) [listing 2 of 2 here] | 180% |  |  |  | 42 days
5 | CC(C)CCCC(C)[C@H]1CC[C@H]2[C@@H]3[C@@H](O)C=C4C[C@@H](O)CC[C@]4(C)[C@H]3CC[C@]12C.O=c1ccn([C@@H]2O[C@H](CO)[C@@H](O)[C@H]2O)c(=O)[nH]1 (some centres undefined) | 40% | 21 days |  |  | 
